Results: ChEMBL document CHEMBL1130249, “Cyclic enkephalin analogues with exceptional potency and selectivity for delta-opioid receptors” (J Med Chem, 1997)
Peptide text beside a SMILES is read from it.

How the values were obtained:
Type in all cases: tissue-based
[1] = target: Delta-type opioid receptor (Rattus norvegicus, UniProt P33533); experiment: Inhibition of binding of radioligand [3H][p-Cl-phe]-DPDPE to Opioid receptor delta 1 in rat brain
Mu-type opioid receptor [2] = target: Mu-type opioid receptor (Rattus norvegicus, UniProt P33535); experiment: Inhibition of binding of radioligand [3H]CTOP to Opioid receptor mu 1 in rat brain
Sequence of Mu-type opioid receptor (Rattus norvegicus, UniProt P33535) (P33535 whole entry): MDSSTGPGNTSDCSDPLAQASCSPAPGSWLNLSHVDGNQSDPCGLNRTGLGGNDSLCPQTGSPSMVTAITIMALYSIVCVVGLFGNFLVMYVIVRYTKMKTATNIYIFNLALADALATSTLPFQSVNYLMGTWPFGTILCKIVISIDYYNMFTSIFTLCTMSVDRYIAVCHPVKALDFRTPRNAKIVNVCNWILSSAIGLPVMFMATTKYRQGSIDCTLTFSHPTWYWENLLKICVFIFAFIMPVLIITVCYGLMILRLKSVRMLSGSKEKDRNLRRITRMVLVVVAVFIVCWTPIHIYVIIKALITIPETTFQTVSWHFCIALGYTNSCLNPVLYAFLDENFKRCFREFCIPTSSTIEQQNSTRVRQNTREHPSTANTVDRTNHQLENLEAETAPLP
Method in brief: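 Rat whole brain (less cerebellum) membranes, preincubated 30 min at 25 °C to strip endogenous peptides. Displacement of 0.5 nM [3H]CTOP in 50 mM Tris-HCl pH 7.4 containing BSA, bestatin, bacitracin, captopril and toluenesulfonyl fluoride; 10 concentrations over an 800-fold range; 3 h at 25 °C; filtration.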

Mu-type opioid receptor [3] = experiment: Inhibitory potency against Opioid receptor mu 1 was determined in electrically induced strips of guinea pig ileum (GPI)
Method in brief: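 Ileum longitudinal muscle–myenteric plexus strips from male Hartley guinea pigs (250–500 g), in oxygenated Krebs at 37 °C under 1 g tension. Transmural stimulation at 0.1 Hz, 0.4-ms pulses, supramaximal voltage. IC50 from Hill fit of mean data from at least four tissues.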

[4] = target: Delta-type opioid receptor (Mus musculus, UniProt P32300); experiment: Inhibitory potency against Opioid receptor delta 1 was determined in electrically induced smooth muscle contractions of mouse vas deferens (MVD)
Sequence of Delta-type opioid receptor (Mus musculus, UniProt P32300) (P32300 whole entry): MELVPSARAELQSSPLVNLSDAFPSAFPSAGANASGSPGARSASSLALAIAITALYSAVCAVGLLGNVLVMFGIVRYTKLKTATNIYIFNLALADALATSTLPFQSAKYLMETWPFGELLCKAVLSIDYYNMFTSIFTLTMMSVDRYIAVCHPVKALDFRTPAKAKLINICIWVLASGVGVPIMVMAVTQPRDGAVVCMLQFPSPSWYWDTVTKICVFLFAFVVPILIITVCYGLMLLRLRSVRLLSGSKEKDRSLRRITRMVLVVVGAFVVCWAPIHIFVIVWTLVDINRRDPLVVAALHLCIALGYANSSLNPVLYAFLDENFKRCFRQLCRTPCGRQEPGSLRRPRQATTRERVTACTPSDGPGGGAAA
Method in brief: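 Vas deferens from male ICR mice (25–40 g), in Mg-free oxygenated Krebs at 37 °C under 0.5 g tension. Transmural stimulation at 0.1 Hz, 2.0-ms pulses, supramaximal voltage. […] IC50 from Hill fit of mean data from at least four tissues.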

Sequence of Delta-type opioid receptor (Rattus norvegicus, UniProt P33533) (P33533 whole entry): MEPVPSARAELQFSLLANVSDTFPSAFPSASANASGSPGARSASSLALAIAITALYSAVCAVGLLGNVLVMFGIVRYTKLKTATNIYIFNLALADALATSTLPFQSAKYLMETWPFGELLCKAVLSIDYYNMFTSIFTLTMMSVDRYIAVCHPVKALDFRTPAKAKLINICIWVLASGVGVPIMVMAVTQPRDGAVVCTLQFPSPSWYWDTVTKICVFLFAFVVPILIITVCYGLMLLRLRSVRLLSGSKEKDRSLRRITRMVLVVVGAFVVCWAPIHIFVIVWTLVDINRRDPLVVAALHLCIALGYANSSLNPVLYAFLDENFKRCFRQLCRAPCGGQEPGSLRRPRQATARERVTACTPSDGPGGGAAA

Compound | IC50 [1] [nM] | IC50 (Mu-type opioid receptor [2]) [nM] | IC50 (Mu-type opioid receptor [3]) [nM] | IC50 [4] [nM]
CC1(C)SSC(C)(C)[C@@H](NC(=O)[C@@H](N)Cc2ccc(O)cc2)C(=O)NCC(=O)N[C@@H](Cc2ccc(F)cc2)C(=O)N[C@@H]1C(=O)N[C@@H](Cc1ccccc1)C(=O)O | 0.43 | 1650 | 740 | 0.016
CC1(C)SSC(C)(C)[C@@H](NC(=O)[C@@H](N)Cc2ccc(O)cc2)C(=O)NCC(=O)N[C@@H](Cc2ccccc2)C(=O)N[C@@H]1C(=O)N[C@@H](Cc1ccccc1)C(=O)O | 4 | 11400 | 5800 | 1.89
CC1(C)SSC(C)(C)[C@@H](NC(=O)[C@@H](N)Cc2ccc(O)cc2)C(=O)NCC(=O)N[C@@H](Cc2ccc(Br)cc2)C(=O)N[C@@H]1C(=O)N[C@@H](Cc1ccccc1)C(=O)O | 0.2 | 4200 | 3400 | 0.18
CC1(C)SSC(C)(C)[C@@H](NC(=O)[C@@H](N)Cc2ccc(O)cc2)C(=O)NCC(=O)N[C@@H](Cc2ccc(Cl)cc2)C(=O)N[C@@H]1C(=O)N[C@@H](Cc1ccccc1)C(=O)O | 0.4 | 1700 | 420 | 0.17
CC1(C)SSC(C)(C)[C@@H](NC(=O)[C@@H](N)Cc2ccc(O)cc2)C(=O)NCC(=O)N[C@@H](Cc2ccc(I)cc2)C(=O)N[C@@H]1C(=O)N[C@@H](Cc1ccccc1)C(=O)O | 0.47 | 7300 | 8700 | 0.8
CC1(C)SSC[C@@H](C(=O)N[C@@H](Cc2ccccc2)C(=O)O)NC(=O)[C@H](Cc2ccccc2)NC(=O)CNC(=O)[C@@H]1NC(=O)[C@@H](N)Cc1ccc(O)cc1 (HELM PEPTIDE1{Y.[CC(C)(S[*:3])[C@@H](N[*:1])C(=O)[*:2]].G.F.C.F}$PEPTIDE1,PEPTIDE1,2:R3-5:R3$$$V2.0) | – | – | 83 | –
